# RBBP9 inhibitor: human RBBP9 inhibitors, primary screen, biochemical, fluorescence polarization, FP-Rh probe, HTS; recombinant RBBP9; AID 1515, 2009; inhibition, % at 7.94 µM; 220,000 compounds, 0.2% hits; Serine hydrolase RBBP9 (Homo sapiens), O75884;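 active = inhibition above the campaign mean of all tested compounds plus 3 SD, cut at about 14% in these data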;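 note: plate controls were DMSO wells with RBBP9 for no effect and wells lacking RBBP9 protein for full effect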
# Target sequence (O75884 whole entry, looked up): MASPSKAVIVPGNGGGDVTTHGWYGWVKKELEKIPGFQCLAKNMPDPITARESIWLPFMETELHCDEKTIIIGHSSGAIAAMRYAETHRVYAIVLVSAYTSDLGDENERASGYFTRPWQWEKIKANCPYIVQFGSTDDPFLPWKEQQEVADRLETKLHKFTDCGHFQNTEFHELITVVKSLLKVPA
#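 Material: RBBP9 protein. Amount: RBBP9 at 2.5 µM in dispensed solution, before mixing. Schedule: 30 min then 45 min, 25 °C. Medium: Tris buffer pH 8.0, NaCl, Pluronic. Measured by: fluorescence polarization. Measure: percent inhibition from mP, scaled between DMSO and no-protein wells. Replication: one well per compound.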
# WT yeast gro inh: growth inhibition of WT strain, primary screen, mitochondrial fusion inhibitor project, WT and mutant strains, chemical genetic. mitochondrial fusion phenotypic screen. inhibition, % at 10 µM. 190,000 compounds, 2.1% hits; in the data active = inhibition above about 58%; tested in S. cerevisiae
# ROMK primary: ROMK potassium channel modulators, primary screen, cell-based, thallium flux, MLSMR library | ATP-sensitive inward rectifier potassium channel 1 (Homo sapiens), P48048 | Tet-inducible ROMK, thallium flux fluorescence; actives lie on both sides | B-score at 10 µM | 130,000 compounds, 2% hits | AID 1918, 2009;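 active = signal ratio slope over the read window, or its plate-corrected B-score, at least 3 SD from the plate mean, either direction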;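 note: B-score of the F/F0 ratio slope over 7 to 12 s after thallium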
# KCC2 mod: KCC2 cotransporter modulators, thallium flux, primary screen, cell-based, HEK293 KCC2, FluoZin-2 fluorescence, MLSMR; B-score of Tl+ flux slope (higher = more flux/activation; lower = inhibition) at 10 µM; KCC2 cells, thallium flux FluoZin-2 fluorescence; 190,000 compounds, 2.2% hits; Solute carrier family 12 member 5 (Homo sapiens), Q9H2X9;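 active = thallium flux slope and its plate-corrected score both differing from the plate sample mean at a set confidence after two filtering rounds, in either direction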;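 note: slope of fluorescence scaled to starting intensity during 10 to 20 s after thallium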
# NCF1 inh: p47phox/p22phox peptide binding inhibitors, primary screen, biochemical, uHTS, NADPH oxidase regulatory subunit; 220,000 compounds, 0.53% hits; Neutrophil cytosol factor 1 (Homo sapiens), P14598; fluorescence polarization, 2 h; inhibition, % at 24.7 µM;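 active = inhibition above about 30%, limit read from the data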;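 note: 0% = p47phox with labelled peptide and 100% = labelled peptide alone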
# Target sequence (P14598 whole entry, looked up): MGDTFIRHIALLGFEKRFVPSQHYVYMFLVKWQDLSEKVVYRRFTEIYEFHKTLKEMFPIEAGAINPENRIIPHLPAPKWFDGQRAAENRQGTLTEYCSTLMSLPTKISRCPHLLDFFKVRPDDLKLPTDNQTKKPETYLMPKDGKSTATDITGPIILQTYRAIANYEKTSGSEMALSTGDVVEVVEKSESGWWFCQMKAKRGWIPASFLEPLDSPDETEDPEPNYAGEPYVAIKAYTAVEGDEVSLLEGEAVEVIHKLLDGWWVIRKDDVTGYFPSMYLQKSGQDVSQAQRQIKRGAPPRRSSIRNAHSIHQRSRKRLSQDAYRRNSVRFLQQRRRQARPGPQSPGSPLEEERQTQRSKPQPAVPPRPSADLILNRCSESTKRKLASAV
# 14-3-3 Bad PPI: inhibitors of 14-3-3 zeta/Bad binding, primary screen, biochemical, TR-FRET, bovine 14-3-3 zeta | TR-FRET 14-3-3zeta/Dy647-pBad peptide displacement, 1 h | AID 781, 2007 | 220,000 compounds, 0.71% hits | inhibition, % at 21.7 µM | 14-3-3 protein zeta/delta (Bos taurus), P63103;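 active = inhibition above about 70%, limit read from the data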;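 note: 0% = full 14-3-3 plus peptide FRET controls and 100% = background without 14-3-3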
# KCC2 secondary: KCC2 modulators in sodium-free buffer, confirmation, cell-based, HEK293 KCC2, thallium flux, secondary assay. normalised thallium flux (F/F0 slope) at 10 µM. AID 1713, 2009. FluoZin2 fluorescence; active compounds read high. 3,700 compounds, 15% hits. shares compounds with KCC2 mod;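 active = thallium flux slope above the same plate's solvent-only control mean plus 3 SD; inconclusive = the two replicate wells disagree; inactive = no significant difference from solvent-only control wells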
# KCC2 bumet counter: thallium flux persisting under bumetanide in KCC2 cells, confirmation, counter-screen for KCC2 modulator project, cell-based, HEK293 KCC2, FluoZin2, secondary assay 3 | 3,700 compounds, 49% hits | shares compounds with KCC2 mod | HEK293-KCC2 + bumetanide/ouabain; active compounds read high | normalized thallium flux at 10 µM;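 active = thallium entry rate above the same plate's blocked-transporter control wells by more than 3 SD; inconclusive = the two repeat wells disagree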;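 note: raw slope of fluorescence over initial fluorescence between 10 and 20 s after thallium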
# KCC2 secondary2: KCC2 modulators without ouabain present, confirmation, cell-based, HEK293 KCC2, thallium flux, FluoZin2, secondary assay 2. shares compounds with KCC2 mod. thallium flux FluoZin2 fluorescence; actives lie on both sides; F/F0 rise rate, 10–20 s post-thallium. normalized thallium flux at 10 µM. 3,700 compounds, 23% hits;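 active = thallium flux slope more than 3 SD above or below the plate's solvent-only control mean, mostly below; inconclusive = the two repeat wells disagreed; inactive = no significant shift from solvent-only controls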;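 note: raw slope with 0.1% DMSO as baseline and bumetanide as block control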
# HEK counter1: thallium flux modulation in parental HEK cells, confirmation, counter-screen for KCC2 modulator project, cell-based, counterscreen 1. shares compounds with KCC2 mod. HEK293 parental cells, thallium flux FluoZin2, ouabain; baseline-ratio fluorescence slope, 10–20 s after thallium. thallium flux rate (normalised fluorescence) at 10 µM. 3,700 compounds, 46% hits;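 active = thallium flux rate significantly above the same plate's solvent-only control wells, beyond their mean plus 3 SD; inconclusive = the two replicate wells gave conflicting results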
# KCC2 retest ouab: KCC2 inhibitors and activators, ouabain retest, confirmation, HEK-KCC2 cells. shares compounds with KCC2 mod. HEK293-KCC2, thallium flux FluoZin2 fluorescence; bidirectional: low = inhibitor, high = activator. raw Tl+ flux slope (below DMSO = inhibition, above = activation) at 10 µM. 3,700 compounds, 48% hits;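 active = thallium flux slope beyond 3 SD from same-plate DMSO control mean in most replicates, usually higher, sometimes lower; inconclusive = repeat tests gave conflicting results; inactive = no significant difference from controls in most replicates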;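 note: slope of initial-normalized fluorescence between seconds 10 and 20 after thallium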
# HEK counter2: native HEK Tl+ uptake effects, second counter-screen – HEK cells, counterscreen 2, counter-screen for KCC2 modulator project, confirmation; shares compounds with KCC2 mod; HEK293 parental, thallium flux FluoZin-2 fluorescence slope; thallium flux slope at 10 µM; 3,700 compounds, 33% hits;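 active = thallium flux slope above the same plate's solvent-control mean plus 3 SD in both duplicate wells; inconclusive = duplicate wells that disagreed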;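 note: run without ouabain in cells lacking the KCC2 cotransporter; slope of fluorescence scaled to its starting value between 10 and 20 s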
# * marks the source's active call; other numbers are inactive results; ? = inconclusive; nt = not tested or not shown. A selection: hits, their analogues and other compounds. The true share with any hit is near 5.8%.
SMILES,RBBP9 inhibitor,WT yeast gro inh,ROMK primary,KCC2 mod,NCF1 inh,14-3-3 Bad PPI,KCC2 secondary,KCC2 bumet counter,KCC2 secondary2,HEK counter1,KCC2 retest ouab,HEK counter2
CC(C)CCNC(=O)[C@H](CSCc1ccccc1)N1Cc2ccccc2C1=O,-9,35,-0.6,-4.2*,5,9,0.0058*,0.0045,?,?,0.014*,0.0093
CN(C)c1nc(=NCc2ccco2)ss1,3,nt,nt,45*,3,-9,0.037*,0.06*,0.041,?,0.052*,?
O=S(=O)(NCc1ccco1)c1ccc2c(c1)Cc1ccccc1-2,6,-5,0.19,-4*,-28,-5,0.0062,0.0045,0.027,?,?,0.011
COc1ccc(NS(=O)(=O)c2ccc(/C=C/C(=O)O)cc2)cc1S(=O)(=O)N1CCOCC1,-6,nt,nt,0.46,1,-2,nt,nt,nt,nt,nt,nt
O=C(Nc1cccnc1)c1ccc(COc2ccccc2Cl)o1,-3,2,nt,-8.1*,-12,6,0.0061,?,0.022*,0.0077,?,0.011
COCc1cc(S(=O)c2ccc(Cl)cc2)nc(C)n1 (stereo unspecified),-4,3,-0.32,-2.5,3,1,nt,nt,nt,nt,nt,nt
CCCC(=O)Nc1ccccc1NC(=O)c1ccc(OC)cc1,5,3,0.96,0.62,-4,5,nt,nt,nt,nt,nt,nt
COc1ccc(C(=O)Nc2c(Cl)cc(Cl)cc2C(=O)N2CCOCC2)cc1,-2,-2,0.12,-0.032,-3,-3,nt,nt,nt,nt,nt,nt
O=[N+]([O-])c1ccc2nc(/C=C/c3ccc(Cl)cc3)[nH]c2c1,-19,67*,nt,-4.5*,-21,13,0.007,0.0052,0.029,0.0077,?,0.0099
Cc1ccc(S(C)(=O)=NS(=O)(=O)c2cccc3nsnc23)cc1 (stereo unspecified),-5,nt,nt,0.87,0,3,nt,nt,nt,nt,nt,nt
Cn1c(/N=C/c2cc(Cl)ccc2O)nc2ccccc21,-3,7,nt,-0.83,0,5,nt,nt,nt,nt,nt,nt
Cc1c(C)n(CC(O)CN2CCCCC2)c2ccccc12 (stereo unspecified),-7,-16,nt,0.26,-7,36,nt,nt,nt,nt,nt,nt
COc1ccc(-n2cc(CN[C@H]3CCCCNC3=O)c(-c3cccc(F)c3)n2)cc1,-2,nt,nt,1.5,-6,-8,nt,nt,nt,nt,nt,nt
CN(C)S(=O)(=O)c1ccc(-c2csc(N/N=C/c3ccc(O)cc3)n2)cc1,3,nt,nt,0.032,-22,8,nt,nt,nt,nt,nt,nt
Cc1ccc(Cl)cc1NC(=S)N/N=C/c1cccc2ccccc12,-23,nt,nt,30*,-30,33,0.0091,0.035*,0.033,?,0.028*,0.013
Oc1c(N=NC(=S)Nc2ccccc2F)c2ccccc2n1Cc1ccc(F)cc1,-3,-2,-0.052,8.3*,-11,-11,0.019,0.03*,0.03,0.013*,0.019,0.014*
Cc1ccc(N(Cc2cc3ccc(C)cc3[nH]c2=O)C(=O)c2ccco2)c(C)c1,-5,nt,nt,0.3,-5,-4,nt,nt,nt,nt,nt,nt
O=C(Nc1nnc(-c2cccs2)s1)c1cccc(F)c1,5,13,0.6,-0.08,1,-8,nt,nt,nt,nt,nt,nt
COc1cc(OC)cc(C(C(=O)NCc2ccccc2)N(Cc2ccco2)C(=O)c2ccno2)c1 (stereo unspecified),-4,14,nt,-2.8*,-72,0,0.0067,0.0039,0.032,0.0069,0.019,0.011
Cc1cccc(N(C(=O)CCC(=O)Nc2ccccn2)C(C(=O)NC(C)C)c2ccc(O)cc2)c1 (stereo unspecified),0,-2,nt,-3.5*,-7,6,0.0059,0.0047,0.029,0.0078,0.019,0.012
C=CCN(CC=C)C(=O)C(=O)c1ccn(-c2c(C)csc2C(=O)OC)c1,-6,1,0.77,nt,-8,-7,nt,nt,nt,nt,nt,nt
O=C(/C=C/c1ccccc1[N+](=O)[O-])N1CCN(C(=O)c2ccco2)CC1,-5,-9,0.44,-0.75,-7,-8,nt,nt,nt,nt,nt,nt
COc1cccc(CN2CCN(C(=O)c3cccc(F)c3)CC2)c1,-4,nt,nt,-0.1,nt,nt,nt,nt,nt,nt,nt,nt
Cc1c(Cl)c([N+](=O)[O-])nn1CCCC(=O)N1CCN(c2ccccc2)CC1,-7,-1,-0.58,-2.7*,-17,8,0.01,?,0.035,0.0081,0.021,?
COc1ccc(-c2nc(CN3CCN(c4cc(C)nc(C)c4)CC3)c(C)o2)c2ccccc12,-6,37,-2.1,1.5,-17,-7,nt,nt,nt,nt,nt,nt
CC(C)CN1C(=O)/C(=C/c2ccco2)NC1=S,-2,-7,0.58,53*,-5,-1,0.01,0.015*,0.035,0.058*,0.034*,0.018*
CC(=O)c1c(NC(=O)c2ccccc2)[nH]c(-c2ccccc2)nc1=S,-10,23,1.1,36*,-4,-27,?,0.052*,0.062*,0.052*,0.052*,0.054*
COc1ccc(C(=O)CN2Cc3ccccc3C2=N)cc1,-10,nt,nt,-1.6,-13,5,nt,nt,nt,nt,nt,nt
